This is a sample that favours compounds with a hit; in the whole collection about 1.8% have one here.
APOBEC3A inh: blocks human APOBEC3A ssDNA deamination; P31941; recombinant A3A, FAM/TAMRA ssDNA deamination fluorescence; inhibition, % at 20 µM; 0.41% of 330,000 active; AID 493011;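 active means at least 40% inhibition at 20 µM here, with at most 30% in a related deaminase screen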;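 further: plate controls were A3A with DMSO for no effect and wells lacking A3A enzyme for full effect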
Target sequence (P31941 whole entry, looked up): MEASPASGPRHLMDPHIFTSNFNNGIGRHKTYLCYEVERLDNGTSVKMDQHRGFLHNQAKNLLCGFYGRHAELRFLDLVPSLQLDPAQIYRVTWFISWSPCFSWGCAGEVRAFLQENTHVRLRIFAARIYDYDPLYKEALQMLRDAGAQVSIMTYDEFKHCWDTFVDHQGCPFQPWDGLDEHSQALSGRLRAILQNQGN
PHOSPHO1 block: PHOSPHO1 (human) inhibition. Q8TCT1. recombinant PHOSPHO1, absorbance phosphatase assay. inhibition, % at 13.3 µM. 1.1% of 290,000 active; in the data active means inhibition above about 60%
Target sequence (Q8TCT1 whole entry, looked up): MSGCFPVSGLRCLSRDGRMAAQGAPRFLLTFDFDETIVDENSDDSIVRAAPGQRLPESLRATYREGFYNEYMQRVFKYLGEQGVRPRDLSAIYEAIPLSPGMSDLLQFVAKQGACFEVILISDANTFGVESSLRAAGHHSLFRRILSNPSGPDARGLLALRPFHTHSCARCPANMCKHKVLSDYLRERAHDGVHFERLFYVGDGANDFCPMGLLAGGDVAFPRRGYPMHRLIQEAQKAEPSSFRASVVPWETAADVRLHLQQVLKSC
Tb MetRS inh: Trypanosoma brucei MetRS inhibition | purified T. brucei MetRS, ATP depletion, Kinase-Glo luminescence | inhibition, % at 11.9 µM | 0.4% of 360,000 active | AID 624268;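 active means inhibition above a per-plate cutoff of the control wells' mean inhibition plus 3 SD, cut at about 5.5% in these data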;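 further: 0% = DMSO wells median and 100% = median of wells with control inhibitor compound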
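Material: T. brucei methionyl-tRNA synthetase, purified; reagent: substrates ATP, L-methionine and bulk Escherichia coli tRNA; dosing: 11.9 µM single point; timing: 15 min plus 2 h at 25 °C; detection: luminescence of leftover ATP; evaluation: % inhibition; control set: DMSO-only wells as low control; replicates: singlicate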
p-CIP stab down: compounds decreasing mouse p/CIP protein stability; F442A p/CIP-EGFP cells, EGFP fluorescence, 16 h; 0.01% of 290,000 active; Q05BA5; decrease of EGFP signal, % at 10 µM;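 active means EGFP signal decrease of at least 30% at 10 µM or well 3 SD below plate mean, unless failing retest; inactive means the rest, including hits failing retest or dose response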
APOBEC3G inh: APOBEC3G (human) deaminase inhibition; recombinant A3G, ssDNA deamination FAM/TAMRA fluorescence; inhibition, % at 20 µM; 0.28% of 330,000 active; AID 493012;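 active means inhibition of at least 40% at 20 µM, with no more than 30% in the related APOBEC3A deaminase screen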;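 further: plate controls were DMSO wells with A3G for no effect and wells lacking A3G enzyme for full effect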
* = called active by the depositor; nt = no result shown.

SMILES	APOBEC3A inh	PHOSPHO1 block	Tb MetRS inh	p-CIP stab down	APOBEC3G inh
CCOC(=O)c1ccc(N2CSC3=C(C#N)C(c4cccs4)CC(=O)N3C2)cc1 (stereo not given)	-3	94*	1	-12	-5
C=CCn1c(-c2cccn(Cc3ccc(Cl)cc3)c2=O)n[nH]c1=S	-4	99*	-1	-17	26
O=C(Nc1ccccc1)N1CCN(c2ccccc2)CC1	nt	nt	0	nt	nt
CCOC(=O)CSC1=C(C#N)C(c2ccc(C)cc2)C2=C(CCCC2=O)N1 (stereo not given)	-16	92*	0	-5	-6
CCCn1c(SCC(=O)c2ccc3c(c2)OCCO3)n[nH]c1=O	-2	17	-1	-13	-15
COc1ccc(CNC(=O)CC[C@H]2O[C@@H](n3cc(C)c(=O)[nH]c3=O)C[C@@H]2O)cc1	nt	nt	0	nt	nt
COc1ccc(N2C(=O)C3[C@@H](C2=O)C2(Cl)C(Cl)=C(Cl)C3(Cl)C2(OC)OC)cc1 (stereo not given in full)	-4	4	-1	-1	-9
Cc1cnc(C(=O)Oc2c(C)ccc(C)c2C)cn1	-3	141*	-1	8	-4
CCSCCOC(=O)C1=C(C)NC2=C(C(=O)CCC2)C1c1coc2ccccc2c1=O (stereo not given)	-5	63*	-2	-3	-5
CCOC(=O)c1c(-c2ccc(C)o2)csc1N	2	69*	0	-10	0
Cc1ccc(S(=O)(=O)C(C#N)c2nc3ccccc3nc2N2CC(C)OC(C)C2)cc1C (stereo not given)	1	78*	-1	-7	-1
CCn1c(COc2ccc(C)cc2)nnc1SCc1ccc(C#N)cc1	2	94*	-1	2	-1
COc1ccc(C2(CNS(=O)(=O)c3ccccc3)CCOCC2)cc1	3	64*	1	2	3
Oc1c(C(c2cccs2)N2CCN(c3ccccc3)CC2)ccc2cccnc12 (stereo not given)	9	69*	nt	-40	25
O=[N+]([O-])c1ccc(S(=O)(=O)N2CCSC2c2ccco2)cc1 (stereo not given)	13	-63	0	-6	12
NC(=S)Nc1nc2ccccc2[nH]c1=O	7	66*	nt	-5	-1
Cn1c(NN)nc2sc3c(c2c1=O)CC(C)(C)OC3	-1	-26	0	-5	-4
COc1ccc(CC(=O)NCc2nnc(SCC(=O)Nc3ccccc3)n2C)cc1	-2	37	-1	-5	-4
c1ccc(Cc2c[nH]c3ccccc23)cc1	-5	4	0	-8	-1
N#Cc1c(N)[nH]c(=S)c(C#N)c1-c1ccccc1	-2	96*	1	-13	7
O=c1c2oc3ccccc3c2ncn1Cc1ccc(F)cc1	1	-29	-1	-1	-1
CCOC(=O)C(C)Sc1nc2c(c(=O)[nH]c(=O)n2C)n1C/C=C(/C)Cl (stereo not given)	65	65*	0	-8	37
CS(=O)(=O)N(CC(=O)N/N=C/c1cc2c(cc1Br)OCO2)c1ccccc1Br	-1	19	-1	-8	-7
Cc1ccc(S(=O)(=O)N(C)c2ccc(OC(=O)CN3C(=O)NC(C)(c4ccccc4)C3=O)cc2)cc1C (stereo not given)	nt	nt	0	nt	nt
NC(=O)COC(=O)c1ccc2c(c1)S(=O)(=O)c1ccccc1C2=O	1	20	-1	-2	-7
SMILES	APOBEC3A inh	PHOSPHO1 block	Tb MetRS inh	p-CIP stab down	APOBEC3G inh
O=C(N/N=C1\CCCc2c1[nH]c1ccc(Cl)cc21)c1ccncc1	-7	nt	0	nt	-4
COc1ccc(CN2C(=O)c3cccnc3C2=O)cc1S(=O)(=O)NC1CCCCC1	-4	69*	1	-10	-5
CC(C)COC(=O)c1ccc2c(c1O)C(=O)c1ccccc1C2=O	3	80*	0	-4	0
CC1CC(C)CN(C(=O)COC(=O)c2ccc3ccccc3n2)C1 (stereo not given)	1	nt	0	nt	-5
CCOc1ccc(NC(=O)CCN2CCN(S(=O)(=O)c3cc(Cl)ccc3OC)CC2)cc1	-2	18	-1	3	-1
CN(C)c1ccc(NC(=O)c2sc(SCC(=O)Nc3nccs3)nc2N)cc1	-3	67*	-1	4	-1
COc1cccc(/C=N/Nc2ccc(S(=O)(=O)O)cc2)c1O	-1	92*	0	-10	-6
COc1ccc(C(C[N+](=O)[O-])c2c(C)[nH]n(-c3ccccc3)c2=O)cc1 (stereo not given)	0	28	0	-18	-7
Cc1cccc(OCCNC(=O)c2ncn[nH]2)c1	-2	-11	0	-7	-4
COc1ccc2[nH]c3c(=O)n4c(nc3c2c1)SCCC4	-2	-10	-1	2	-3
C=CCn1c(SCc2cccc(OC)c2)nnc1-c1ccncc1	1	19	-1	-12	-8
CC(C)CN1CCN(C(=O)CCc2nnc(Cc3c[nH]c4ccccc34)o2)[C@@H](C)C1=O	1	66*	0	-10	0
Cc1cccc(N2CCN(Cc3nc(CC4CC4)no3)CC2)n1	-2	60*	0	-10	-7
CCOC(=O)N1CCC(NC(=O)C2CCN(C(=O)N3CCOc4ccccc43)CC2)CC1	-1	12	0	-4	-3
O=C1/C(=C\c2ccc(-c3ccccc3Cl)o2)SC(=S)N1CC1CCCO1 (stereo not given)	0	81*	-1	0	-1
COc1ccc(CCN2C(=O)CS/C2=N\NC(=O)c2cccs2)cc1OC	-2	35	-1	-11	-3
CC1CN(c2oc(-c3ccco3)nc2S(=O)(=O)c2ccccc2)CC(C)O1 (stereo not given)	-6	76*	-1	6	-3
Cc1ccc(C)c(NS(=O)(=O)c2ccc(-c3ccc(=O)[nH]n3)o2)c1	-1	65*	0	8	-2
COC(=O)c1[nH]c2ccc(C)cc2c1NC(=O)CN1CCN(c2ccccc2)CC1	-1	6	0	-2	-5
C=CCSC1=C(C#N)C(c2ccccc2OCC)C(C#N)C(=O)N1 (stereo not given)	-5	89*	0	-7	-2
CCOC1=C2[C@@H](CN(S(=O)(=O)c3ccc(C)cc3)[C@H]2c2ccc(CC)cc2)[C@H]2C(=O)N(C)C(=O)[C@H]2C1	nt	nt	-1	nt	nt
O=S(=O)(c1ccc(N=C2NN=C(c3cc(F)ccc3F)CS2)cc1)N1CCOCC1	-4	5	1	-8	-7
CCCN(CCC)CCCNS(=O)(=O)c1ccc2c(c1)oc(=O)n2C	3	62*	1	2	-9
S=C1NC2=C(CCC/C2=C\c2ccc(Cl)cc2)C(c2ccc(Cl)cc2)N1 (stereo not given)	-1	92*	0	5	0
CNC(=S)NNC(=O)c1sccc1OCc1ccc(C)cc1	-5	74*	0	12	-11
COc1ccccc1OCC(=O)NNC(=O)c1ccc2c(=O)n3c(nc2c1)CCC3	3	33	0	-2	0
Cc1nn(C)cc1CN(C)C(=O)c1cc(COc2ccc(F)cc2F)on1	-1	64*	0	-22	-4
N#Cc1ccc(OCC(=O)NCCc2ccccn2)cc1	0	-4	-1	10	0
